Assay results pooled from the literature.
Protocols differ between the studies behind these lines.
Observed: DPPH scavenging

With `COc1cc(C=Cc2cc(-c3ccc(N(C)C)cc3)nc(O)n2)ccc1O` the inhibition was 39.4% (12.5 µg/mL).
For `Oc1ccc(Br)cc1C=NCCN1CCOCC1`, the inhibition was 10.1% (absorbance; 40 µM).
For `CCN(O)N=Nc1ccc(S(=O)(=O)Nc2nccs2)cc1`, the inhibition was 6.63% (absorbance; 20 µg/mL).
With `COc1cc(C=Cc2cc(-c3ccccc3)nc(O)n2)ccc1O` the inhibition was 50% (25 µg/mL).
`Cc1cc(NS(=O)(=O)c2ccc(N=NN(O)c3ccccc3)cc2)no1` has an inhibition of 33.7% (absorbance; 240 µg/mL).
The inhibition of `Cc1ccc(C(C)C)cc1NC(=O)COC(=O)/C=C/c1ccc(Cl)cc1` is reported as 7.5% (100 µg/mL).
`O=C1O[C@H]([C@@H](O)CO)C(O)=C1O` gave an inhibition of 77.6% (50 µg/mL).
`Cc1ccc(C(C)C)cc1NC(=O)COC(=O)c1cc(O)cc(O)c1` has an inhibition of 7.12% (100 µg/mL).
With `COc1cc(C=CC(=O)CC(c2ccc(N(C)C)cc2)n2ccnc2)ccc1O` (stereo not drawn) the inhibition was 65.2% (50 µg/mL).
`Cc1ccc(N(O)N=Nc2ccc(S(=O)(=O)Nc3cc(C)on3)cc2)cc1` has an inhibition of 19.9% (absorbance; 60 µg/mL).
With `O=C1O[C@H]([C@@H](O)CO)C(O)=C1O` the inhibition was 41.6% (absorbance; 40 µM).
`Cc1ccc(C(C)C)cc1NC(=O)COC(=O)/C=C/c1ccc(O)cc1` gave an inhibition of 8.51% (100 µg/mL).
For `CCN(O)N=Nc1ccc(S(=O)(=O)Nc2onc(C)c2C)cc1`, the inhibition was 22.5% (absorbance; 180 µg/mL).
For `Cc1ccc(C(C)C)cc1NC(=O)COC(=O)c1ccc(O)cc1O`, the inhibition was 2.4% (100 µg/mL).
`CCCN(O)N=Nc1ccc(S(=O)(=O)Nc2cc(C)on2)cc1` has an inhibition of 22.8% (absorbance; 180 µg/mL).
`COc1cc(C=CC(=O)CC(c2ccc([N+](=O)[O-])cc2)n2ccnc2)ccc1O` (stereo not drawn) has an inhibition of 37.1% (12.5 µg/mL).
`Cc1cccc(N(O)N=Nc2ccc(S(=O)(=O)Nc3cc(C)on3)cc2)c1` gave an inhibition of 37.1% (absorbance; 300 µg/mL).
For `Cc1ccc(C(C)C)cc1NC(=O)COC(=O)c1ccc(O)cc1`, the inhibition was 1.7% (100 µg/mL).
